Values after ≈ are worked out from the molar mass of the structure shown.
How the values were obtained:
[1] = Partition coefficient, log k of the compound; format: physicochemical; settings: octanol/water
Outline: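 Capacity factor k measured by isocratic RP-HPLC on an end-capped non-polar C18 column, with methanol as organic modifier in the mobile phase. Value given as log k and used as a lipophilicity index converted to the logP scale.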

[2] = system: Mycobacterium avium; experiment: Antimycobacterial activity against Mycobacterium avium CNCTC My 80/72 after 14 days by microdilution panel method; format: functional; settings: CNCTC My 80/72, 336 h
Outline: (§1)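 Compounds dissolved in DMSO, diluted in Šula's semisynthetic medium in microdilution panels. Cultures grown in Šula's medium, pH 5.5, 37 °C. After 14 days incubation, activity read visually as MIC (µg/mL), also converted to µmol/L. Pyrazinamide run as standard.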

[3] = system: Mycobacterium avium; experiment: Antimycobacterial activity against Mycobacterium avium CNCTC My 152/73 after 14 days by microdilution panel method; format: functional; settings: CNCTC My 152/73, 336 h; outline: as §1
[4] = Aqueous solubility of the compound; format: physicochemical; settings: buffer
[5] = system: Mycobacterium kansasii; experiment: Antimycobacterial activity against Mycobacterium kansasii CNCTC My 235/80 after 6 days by microdilution panel method; format: functional; settings: CNCTC My 235/80, 144 h
Outline: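 Microdilution panel; compounds dissolved in DMSO and diluted with Šula's semisynthetic medium. Cultures grown in Šula's semisynthetic medium, pH 5.5, 37 °C. After 6 days of incubation, MIC (µg/mL) read visually. MICs also converted to molar units (µmol/L). PZA run as standard.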

[6] = system: Mycobacterium tuberculosis; experiment: Antimycobacterial activity against Mycobacterium tuberculosis H37Rv CNCTC My 331/88 after 14 days by microdilution panel method; format: functional; settings: H37Rv CNCTC My 331/88, 336 h; outline: as §1

N#Cc1cnc(C#N)c(NC2CCCC2)n1
log K [1]: 0.7273 | MIC [2]: > 200 µg/mL | MIC [3]: > 200 µg/mL | solubility [4]: Insoluble | MIC [5]: > 200 µg/mL | MIC [6]: > 200 µg/mL

CCCCCNc1nc(C#N)cnc1C#N
log K [1]: 0.7901 | MIC [2]: 100 µg/mL (≈ 465 µM) | MIC [3]: 100 µg/mL (≈ 465 µM) | MIC [5]: 100 µg/mL (≈ 465 µM) | MIC [6]: 50 µg/mL (≈ 232 µM)

CCCCNc1nc(C#N)cnc1C#N
log K [1]: 0.7088 | MIC [2]: 100 µg/mL (≈ 497 µM) | MIC [3]: 100 µg/mL (≈ 497 µM) | MIC [5]: 100 µg/mL (≈ 497 µM) | MIC [6]: 100 µg/mL (≈ 497 µM)

CCCCCCCNc1nc(C#N)cnc1C#N
log K [1]: 1.0243 | MIC [2]: > 200 µg/mL | MIC [3]: > 200 µg/mL | MIC [5]: > 200 µg/mL | MIC [6]: 12.5 µg/mL (≈ 51.4 µM)

CN1CCN(c2nc(C#N)cnc2C#N)CC1
log K [1]: 0.5946 | MIC [2]: > 200 µg/mL | MIC [3]: > 200 µg/mL | MIC [5]: > 200 µg/mL | MIC [6]: > 200 µg/mL

N#Cc1cnc(C#N)c(NC2CCCCC2)n1
log K [1]: 0.7896 | MIC [2]: > 200 µg/mL | MIC [3]: > 200 µg/mL | solubility [4]: Insoluble | MIC [5]: > 200 µg/mL | MIC [6]: > 200 µg/mL

CCNc1nc(C#N)cnc1C#N
log K [1]: 0.6146 | MIC [2]: > 200 µg/mL | MIC [3]: > 200 µg/mL | MIC [5]: 200 µg/mL (≈ 1150 µM) | MIC [6]: 100 µg/mL (≈ 577 µM)

CCCNc1nc(C#N)cnc1C#N
log K [1]: 0.6497 | MIC [2]: 200 µg/mL (≈ 1070 µM) | MIC [3]: 200 µg/mL (≈ 1070 µM) | MIC [5]: 200 µg/mL (≈ 1070 µM) | MIC [6]: 200 µg/mL (≈ 1070 µM)

CCCCCCNc1nc(C#N)cnc1C#N
log K [1]: 0.9133 | MIC [2]: 100 µg/mL (≈ 436 µM) | MIC [3]: 100 µg/mL (≈ 436 µM) | MIC [5]: 50 µg/mL (≈ 218 µM) | MIC [6]: 25 µg/mL (≈ 109 µM)

N#Cc1cnc(C#N)c(N2CCOCC2)n1
log K [1]: 0.583 | MIC [2]: > 200 µg/mL | MIC [3]: > 200 µg/mL | MIC [5]: 200 µg/mL (≈ 929 µM) | MIC [6]: 200 µg/mL (≈ 929 µM)

NC(=O)c1cnccn1 [PYRAZINAMIDE]
log K [1]: 0.0514 | MIC [2]: > 200 µg/mL | MIC [3]: > 200 µg/mL | MIC [5]: > 200 µg/mL | MIC [6]: 12.5 µg/mL (≈ 102 µM)

CCCCCCCCNc1nc(C#N)cnc1C#N
log K [1]: 1.1953 | MIC [2]: > 200 µg/mL | MIC [3]: > 200 µg/mL | MIC [5]: 100 µg/mL (≈ 389 µM) | MIC [6]: 25 µg/mL (≈ 97.1 µM)

CCN(CC)c1nc(C#N)cnc1C#N
log K [1]: 0.6685 | MIC [2]: > 200 µg/mL | MIC [3]: > 200 µg/mL | MIC [5]: 100 µg/mL (≈ 497 µM) | MIC [6]: 100 µg/mL (≈ 497 µM)

N#Cc1cnc(C#N)c(NC2CCCCCC2)n1
log K [1]: 0.8789 | MIC [2]: > 200 µg/mL | MIC [3]: > 200 µg/mL | solubility [4]: Insoluble | MIC [5]: > 200 µg/mL | MIC [6]: > 200 µg/mL

CNc1nc(C#N)cnc1C#N
log K [1]: 0.5859 | MIC [2]: > 200 µg/mL | MIC [3]: > 200 µg/mL | MIC [5]: 100 µg/mL (≈ 628 µM) | MIC [6]: 100 µg/mL (≈ 628 µM)

N#Cc1cnc(C#N)c(Cl)n1
log K [1]: 0.5792 | MIC [2]: 100 µg/mL (≈ 608 µM) | MIC [3]: 100 µg/mL (≈ 608 µM) | MIC [5]: > 200 µg/mL | MIC [6]: 25 µg/mL (≈ 152 µM)

Source: ChEMBL document CHEMBL1949516, “Synthesis and antimycobacterial evaluation of N-substituted 3-aminopyrazine-2,5-dicarbonitriles” (Bioorg Med Chem Lett, 2012)
